Results: ChEMBL document CHEMBL3259728, “Design, synthesis and biological evaluation of some novel substituted quinazolines as antitumor agents” (2014)

Legend:
Type in all cases: functional
HT-29 [1] = test: Growth inhibition of human HT-29 cells assessed as cell growth at 10^-5 M after 48 hrs by SRB assay; details: HT-29, 48 h, read-out: Activity
NCI-H23 [2] = test: Growth inhibition of human NCI-H23 cells assessed as cell growth at 10^-6 M after 48 hrs by SRB assay; details: NCI-H23, 48 h, read-out: Activity
RPMI-8226 = test: Growth inhibition of human RPMI8226 cells assessed as cell growth at 10^-5 M after 48 hrs by SRB assay; details: RPMI-8226, 48 h, read-out: Activity
786-0 = test: Growth inhibition of human 786-0 cells assessed as cell growth at 10^-7 M after 48 hrs by SRB assay; details: 786-0, 48 h, read-out: Activity
In short: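 Five-dose NCI panel protocol. Each dose (10^-4 to 10^-8 M, 10-fold steps) was given as 48 h continuous exposure, and protein was measured by SRB staining. Percentage growth at each level is [(Ti−Tz)/(C−Tz)]×100, where Tz is time-zero absorbance and C is untreated control.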

NCI-H23 [3] = test: Growth inhibition of human NCI-H23 cells assessed as cell growth at 10^-5 M after 48 hrs by SRB assay; details: NCI-H23, 48 h, read-out: Activity
MDA-MB-231 = test: Growth inhibition of human MDA-MB-231 cells assessed as cell growth at 10^-6 M after 48 hrs by SRB assay; details: MDA-MB-231, 48 h, read-out: Activity
MCF7 = test: Cytotoxicity against human MCF7 cells after 48 hrs by SRB assay; details: MCF7, 48 h
In short: (§1)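 NCI 60-cell-line panel of human tumour lines from nine cancer types. Continuous 48 h exposure at five 10-fold dilutions from 10^-4 to 10^-8 M, with 5-FU as positive control. SRB protein stain read spectrophotometrically at time zero, untreated control and each concentration. GI50, TGI and LC50 were derived from the [(Ti−Tz)/(C−Tz)]×100 growth relations, and out-of-range values are given as > or < the tested limits.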

SR = test: Growth inhibition of human SR cells assessed as cell growth at 10^-5 M after 48 hrs by SRB assay; details: read-out: Activity
K562 = test: Growth inhibition of human K562 cells assessed as cell growth at 10^-5 M after 48 hrs by SRB assay; details: K562, 48 h, read-out: Activity
PC-3 [4] = test: Growth inhibition of human PC3 cells assessed as cell growth at 10^-5 M after 48 hrs by SRB assay; details: PC-3, 48 h, read-out: Activity
[5] = Cytotoxicity against human OVCAR3 cells after 48 hrs by SRB assay; details: OVCAR-3, 48 h; in short: as §1
NCI-H322M = test: Cytotoxicity against human NCI-H322M cells after 48 hrs by SRB assay; in short: as §1
HT-29 [6] = test: Growth inhibition of human HT-29 cells assessed as cell growth at 10^-7 M after 48 hrs by SRB assay; details: HT-29, 48 h, read-out: Activity
SN12C = test: Growth inhibition of human SN12C cells assessed as cell growth at 10^-7 M after 48 hrs by SRB assay; details: read-out: Activity
KM12 = test: Growth inhibition of human KM12 cells assessed as cell growth at 10^-4 M after 48 hrs by SRB assay; details: KM12, 48 h, read-out: Activity
[7] = Growth inhibition of human UACC62 cells assessed as cell growth at 10^-5 M after 48 hrs by SRB assay; details: UACC-62, 48 h, read-out: Activity
SK-OV-3 [8] = test: Growth inhibition of human SKOV3 cells assessed as cell growth at 10^-4 M after 48 hrs by SRB assay; details: SK-OV-3, 48 h, read-out: Activity
[9] = Growth inhibition of human UACC62 cells assessed as cell growth at 10^-4 M after 48 hrs by SRB assay; details: UACC-62, 48 h, read-out: Activity
NCI-H460 = test: Growth inhibition of human NCI-H460 cells assessed as cell growth at 10^-8 M after 48 hrs by SRB assay; details: NCI-H460, 48 h, read-out: Activity
NCI-H23 [10] = test: Cytotoxicity against human NCI-H23 cells after 48 hrs by SRB assay; details: NCI-H23, 48 h; in short: as §1
[11] = Cytotoxicity against human UACC257 cells after 48 hrs by SRB assay; details: UACC-257, 48 h
In short: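 NCI 60-cell-line panel, 48 h continuous exposure to five 10-fold dilutions from 10^-4 to 10^-8 M. SRB protein staining was read spectrophotometrically, with time-zero, untreated-control and treated absorbances. GI50, TGI and LC50 were derived from the percentage-growth formulas. Values outside the tested range are expressed as more or less than the maximum or minimum concentration.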

Malme-3M [12] = test: Growth inhibition of human MALME-3M cells assessed as cell growth at 10^-7 M after 48 hrs by SRB assay; details: read-out: Activity
SK-OV-3 [13] = test: Growth inhibition of human SKOV3 cells assessed as cell growth at 10^-6 M after 48 hrs by SRB assay; details: SK-OV-3, 48 h, read-out: Activity
Malme-3M [14] = test: Growth inhibition of human MALME-3M cells assessed as cell growth at 10^-4 M after 48 hrs by SRB assay; details: read-out: Activity
NCI-H23 [15] = test: Growth inhibition of human NCI-H23 cells assessed as cell growth at 10^-7 M after 48 hrs by SRB assay; details: NCI-H23, 48 h, read-out: Activity
SK-OV-3 [16] = test: Growth inhibition of human SKOV3 cells assessed as cell growth at 10^-7 M after 48 hrs by SRB assay; details: SK-OV-3, 48 h, read-out: Activity
[17] = Cytotoxicity against human OVCAR8 cells after 48 hrs by SRB assay; details: OVCAR-8, 48 h; in short: as §1
PC-3 [18] = test: Growth inhibition of human PC3 cells assessed as cell growth at 10^-4 M after 48 hrs by SRB assay; details: PC-3, 48 h, read-out: Activity
SK-MEL-5 = test: Growth inhibition of human SK-MEL-5 cells assessed as cell growth at 10^-5 M after 48 hrs by SRB assay; details: SK-MEL-5, 48 h, read-out: Activity
[19] = read-out: LC50 (the source's name)
[20] = read-out: pLC50 (the source's name) (converted)

Q: What does the source list for Cc1ccc(-c2nc3ccc(Cl)cc3c(=O)n2/N=C/c2ccccc2)cc1?
A: growth at 10 µM (HT-29 [1]): 69%; growth at 1 µM (NCI-H23 [2]): 87%; growth at 10 µM (RPMI-8226): 72%; growth at 0.1 µM (786-0): 93%; growth at 10 µM (NCI-H23 [3]): 65%; growth at 1 µM (MDA-MB-231): 78%; GI50 (MCF7; read-out: GI50): 26.9 µM; CC50 (MCF7; [19]): > 100 µM; TGI (MCF7; read-out: TGI): > 100 µM; GI50 (MCF7; read-out: pGI50 (converted)): 26.9 µM; CC50 (MCF7; [20]): > 100 µM; TGI (MCF7; read-out: pTGI): > 100 µM; growth at 10 µM (SR): 63%; growth at 10 µM (K562): 72%; growth at 10 µM (PC-3 [4]): 66%; GI50 ([5]; read-out: GI50): 5.44 µM; CC50 [5, 19]: > 100 µM; TGI ([5]; read-out: TGI): > 100 µM; GI50 ([5]; read-out: pGI50 (converted)): 5.5 µM; CC50 [5, 20]: > 100 µM; TGI ([5]; read-out: pTGI): > 100 µM; GI50 (NCI-H322M; read-out: GI50): 17.4 µM; LC50 (NCI-H322M; read-out: LC50): > 100 µM; TGI (NCI-H322M; read-out: TGI): > 100 µM; GI50 (NCI-H322M; read-out: pGI50 (converted)): 17.4 µM; LC50 (NCI-H322M; read-out: pLC50 (converted)): > 100 µM; TGI (NCI-H322M; read-out: pTGI): > 100 µM; growth at 0.1 µM (HT-29 [6]): 93%; growth at 0.1 µM (SN12C): 92%; growth at 100 µM (KM12): 63%; growth at 10 µM [7]: 62%; growth at 100 µM (SK-OV-3 [8]): -37%; growth at 100 µM [9]: 32%; growth at 0.01 µM (NCI-H460): 100%; GI50 (NCI-H23 [10]; read-out: GI50): 100 µM; CC50 (NCI-H23 [10]; [19]): > 100 µM; TGI (NCI-H23 [10]; read-out: TGI): > 100 µM; GI50 (NCI-H23 [10]; read-out: pGI50 (converted)): > 100 µM; CC50 (NCI-H23 [10]; [20]): > 100 µM; TGI (NCI-H23 [10]; read-out: pTGI): > 100 µM; GI50 ([11]; read-out: GI50): > 100 µM; CC50 [11, 19]: > 100 µM; TGI ([11]; read-out: TGI): > 100 µM; GI50 ([11]; read-out: pGI50 (converted)): > 100 µM; CC50 [11, 20]: > 100 µM; TGI ([11]; read-out: pTGI): > 100 µM; growth at 0.1 µM (Malme-3M [12]): 76%; growth at 1 µM (SK-OV-3 [13]): 93%; growth at 100 µM (Malme-3M [14]): 42%; growth at 0.1 µM (NCI-H23 [15]): 89%; growth at 0.1 µM (SK-OV-3 [16]): 97%; GI50 ([17]; read-out: GI50): 4.58 µM; CC50 [17, 19]: > 100 µM; TGI ([17]; read-out: TGI): > 100 µM; GI50 ([17]; read-out: pGI50 (converted)): 4.57 µM; CC50 [17, 20]: > 100 µM; TGI ([17]; read-out: pTGI): > 100 µM; growth at 100 µM (PC-3 [18]): 49%; growth at 10 µM (SK-MEL-5): 57%
